High-throughput results deposited in PubChem BioAssay by several laboratories.
Most compounds without a hit are left out; they make up all but 1.8% or so of the library.
UHRF1 binding – blocks human UHRF1 binding to methylated DNA. AID 687016. UHRF1 binding to methylated oligo, TR-FRET. inhibition, % at 4.4 µM. actives 0.75% (n = 370,000); in the data active = inhibition above about 21%;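 note: UHRF1 SRA domain binding a hemimethylated CpG hairpin DNA probe; 0% = median of test compound wells and 100% = reference inhibitor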
Target sequence (Q96T88 whole entry, looked up, the tested form may be a part): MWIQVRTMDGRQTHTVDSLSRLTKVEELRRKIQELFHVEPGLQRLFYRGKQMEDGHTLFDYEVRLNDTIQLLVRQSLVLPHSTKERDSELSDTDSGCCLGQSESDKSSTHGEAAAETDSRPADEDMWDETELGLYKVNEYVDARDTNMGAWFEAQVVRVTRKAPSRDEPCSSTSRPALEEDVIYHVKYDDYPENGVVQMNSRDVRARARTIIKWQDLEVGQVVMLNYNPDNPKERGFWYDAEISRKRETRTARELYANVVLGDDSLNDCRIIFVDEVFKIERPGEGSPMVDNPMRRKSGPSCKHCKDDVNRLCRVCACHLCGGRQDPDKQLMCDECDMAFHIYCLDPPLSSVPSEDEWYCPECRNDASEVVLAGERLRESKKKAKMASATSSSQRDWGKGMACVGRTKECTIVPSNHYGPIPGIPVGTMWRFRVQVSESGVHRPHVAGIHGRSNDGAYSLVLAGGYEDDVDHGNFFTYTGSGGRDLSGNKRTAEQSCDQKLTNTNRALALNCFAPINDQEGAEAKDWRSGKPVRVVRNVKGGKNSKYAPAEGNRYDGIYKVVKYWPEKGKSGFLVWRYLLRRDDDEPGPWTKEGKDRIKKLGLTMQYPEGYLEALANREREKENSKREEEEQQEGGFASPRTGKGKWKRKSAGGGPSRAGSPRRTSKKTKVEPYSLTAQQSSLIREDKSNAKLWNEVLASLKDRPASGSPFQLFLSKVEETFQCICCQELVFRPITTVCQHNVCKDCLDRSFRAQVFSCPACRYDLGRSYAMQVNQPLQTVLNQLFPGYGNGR
TDP2 inh – TDP2 (human) inhibition, absorbance primary screen; O95551; recombinant TDP2, T5PNP hydrolysis, p-nitrophenol absorbance 415 nm; inhibition, % at 12.8 µM; actives 0.34% (n = 370,000);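 active = inhibition above the mean of all tested compounds plus 3 SD, set per campaign, cut at about 25% in these data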;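 note: 0% = DMSO with enzyme and 100% = buffer with substrate but no TDP2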
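Material: recombinant human TDP2; quantity: TDP2 enzyme at 120 nM final; medium: Tris-HCl pH 7.5 with MgCl2; compound: single concentration, 12.8 µM nominal, with 1% DMSO; incubation: 2 h enzyme incubation at 37 °C; signal: epi absorbance; measure: percent inhibition; benchmarks: high control without enzyme, low control DMSO plus TDP2; repeats: singlicate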
NSD2 inh – blocks human histone methyltransferase NSD2. O96028. NSD2 peptide methylation, AlphaScreen, 120 min. inhibition, % at 12.5 µM. actives 0.54% (n = 310,000). AID 743445; in the data active = inhibition above about 50%
Casp6 inh – inhibitors of human caspase-6 | AID 686996 | actives 0.53% (n = 350,000) | purified caspase-6, Z-VEID-R110 cleavage fluorescence | inhibition, % at 12.5 µM | P55212;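 active = mean inhibition across replicates at least about 35%, with every replicate also reaching that limit, limit read from the data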;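 note: 0% = median of neutral control wells and 100% = no fluorescence left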
LEDGF integ inh – blocks HIV-1 LEDGF/p75-dependent DNA integration. TR-FRET IN-LEDGF/p75 DNA integration, Eu/Cy5. inhibition, % at 3.7 µM. actives 0.64% (n = 370,000). AID 743269;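 active = inhibition above the screen-wide mean plus 3 SD, cut at about 13% in these data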;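 note: signal is the Cy5 over europium emission ratio at 671 and 618 nm; 0% = plate median of compound wells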
MBD2 DNA inh – blocks human MBD2 binding to methylated DNA | TR-FRET, MBD2 binding to methylated oligonucleotide | actives 0.31% (n = 370,000) | inhibition, % at 4.4 µM | AID 686964; in the data active = inhibition above about 13%
Alpha artifact – interferes with AlphaScreen signal, flagging NSD2 false positives | AID 1053174 | shares compounds with NSD2 inh | AlphaScreen artifact counterscreen, preloaded methylated H4 peptide | AC35, µM (highest dose often 10 µM), for inactives: at the top dose activity change, negative = signal loss | actives 9.4% (n = 1,500); call rule not given here
Starred values were filed as active, the others as inactive; nt = not tested or not shown; + = active, no number; ! = not active in a repeat.

SMILES	UHRF1 binding	TDP2 inh	NSD2 inh	Casp6 inh	LEDGF integ inh	MBD2 DNA inh	Alpha artifact
Nc1nnc2c(n1)CCCC2	0	21	58*	nt	5	-3	7%
CC1CCCCN1C(=O)CCNC(=O)Cn1cnc2ccccc2c1=O (stereo not drawn)	-1	9	94*	-1	-1	0	1%
Cc1cccc(C(=O)Nc2cccc(-c3cnc4ccccc4n3)c2)c1	3	3	57*	nt	-1	1	-2%
CO[C@@H]1CN(C)C(=O)c2cc(NC(C)=O)ccc2OC[C@@H](C)NC[C@@H]1C	nt	nt	nt	-18	nt	nt	nt
Cc1c(-c2ccc(/C=N/NC(=O)C(=O)Nc3ccccc3F)o2)cccc1[N+](=O)[O-]	5	3	64*	0	-2	2	-3%
CN(C)c1cccc2c1c(NC(=O)Nc1ccccc1)nn2C	-2	15	88*	-3	-8	-3	-1%
COc1ccc2c3c([nH]c2c1)[C@@H](CO)N(C(=O)C1CC1)CC31CN(Cc2nccs2)C1	nt	nt	nt	0	nt	nt	nt
Cc1cccc(C)c1OCc1cn(CC(=O)c2ccc(O)cc2)nn1	19	10	nt	10	9	9	nt
C[C@H](NC(=O)[C@@H]1N[C@@H]2c3ccc(C4=CCCCC4)c(=O)n3C[C@@H]2[C@H]1CO)c1ccccc1	nt	nt	nt	3	nt	nt	nt
O=S(=O)(c1ccc(F)cc1)N1CCC(c2nc3ccccc3[nH]2)CC1	-1	-1	-1	-1	-4	0	nt
CN(Cc1nc2ccccc2c(=O)[nH]1)C(=O)c1cc2c(s1)CCCCC2	3	-1	52*	-4	-8	11	-2%
COc1cc(NC(C)CCCN)c2ncccc2c1Oc1ccccc1 (stereo not drawn)	-4	22	63*	nt	8	-2	-1%
CS(=O)(=O)N1CC2(C1)[C@H](c1ccccc1)[C@H](CO)N2CC1CCCC1	nt	nt	nt	2	nt	nt	nt
CCSc1ccc(C(=O)NCC(=O)O)cc1	2	-3	-3	1	1	1	nt
C[C@H](CO)N1C[C@H](C)[C@H](CN(C)S(C)(=O)=O)Oc2ccc(NC(=O)Nc3ccc(C(F)(F)F)cc3)cc2C1=O	nt	nt	nt	-2	nt	nt	nt
COc1c(Cl)cc(C(=O)NN)cc1Cl	-2	-8	-3	1	1	5	nt
Cc1nc2cc(C(=O)NCc3cccnc3)ccc2n1-c1ccc(F)cc1F	6	-11	50*	2	-6	3	-3%
Cc1nc([N+](=O)[O-])c(C(=O)OCc2ccccc2F)n1C	5	-11	54*	1	-1	-2	-3%
CCOc1ccccc1NC(=O)N1CCCC1C(=O)NCc1cccs1 (stereo not drawn)	1	7	-9	nt	-1	1	nt
COc1ccc(NC2CCCN(C(=O)c3ccccc3N3CCOCC3)C2)cc1OC (stereo not drawn)	0	2	72*	4	1	-1	1%
CCOC(=O)N1CCN(C(=S)NCCOC)CC1	1	5	69*	nt	2	-6	1%
CC(=O)Nc1ccc(Sc2ccccc2C(=O)O)cn1	21*	13	73*	7	1	12	-4%
O=C(CN1CCN(c2ccccc2F)CC1)c1ccc(O)c(O)c1	6	12	95*	nt	64*	-4	-19%
CN(C)c1ccc(CNC(=O)CN(C)S(=O)(=O)c2ccc3c(c2)c(=O)n(C)c(=O)n3C)cc1	0	1	4	-3	-4	2	nt
C[C@H](CO)N1C[C@H](C)[C@H](CN(C)Cc2ccccc2)OCCCC[C@H](C)Oc2ccc(NS(=O)(=O)c3ccc(Cl)cc3)cc2C1=O	nt	nt	nt	1	nt	nt	nt
SMILES	UHRF1 binding	TDP2 inh	NSD2 inh	Casp6 inh	LEDGF integ inh	MBD2 DNA inh	Alpha artifact
O=C(Nc1cc(F)ccc1F)N1C[C@@H]2[C@H](c3ccccc31)[C@H](CO)N2CC1CCCC1	nt	nt	nt	2	nt	nt	nt
CCc1ccc(NC(=O)C2CCN(C(=O)[C@@H]3Cc4ccccc4CN3)CC2)cc1	-1	1	-1	-12	2	4	nt
COc1ccc2c(c1)Cc1sc(NC(=O)c3ccccc3)nc1-2	-8	19	128*	nt	8	-10	-5%
Cc1noc(C)c1NC(=O)N(C)C[C@H]1Oc2ccc(NC(=O)NC3CCCCC3)cc2CC(=O)N([C@H](C)CO)C[C@H]1C	nt	nt	nt	2	nt	nt	nt
Cc1ccccc1-c1nnc2n1N=C(c1ccc(O)c(O)c1)CS2	5	-2	69*	nt	-4	-2	-8%
Cc1cccc(-c2nnc(SCC(=O)c3ccc(O)cc3O)n2C)c1	-1	8	96*	-3	2	1	-6%
CCCCC(=O)NC(=S)Nc1ccccc1C(=O)Nc1ccccc1	-1	-7	3	nt	-3	-4	nt
COc1ccc2c3c(n(C)c2c1)[C@@H](CO)N(C(=O)CC1CC1)CC31CCN(C(=O)C2CCCC2)CC1	nt	nt	nt	2	nt	nt	nt
COc1cc(C)c2sc3ccccc3c(=O)c2c1NCCN(C)C	6	2	161*	-43	-4	0	3.2µM*
O=C(NC1CCCCC1)c1ccc(S(=O)(=O)NCc2ccco2)cc1	1	-11	55*	nt	4	1	-7%
O=C1NC(=Nc2ccc3ccccc3c2)S/C1=C/c1ccco1	1	-1	-1	2	10	1	nt
COc1ccc2c3c(n(C)c2c1)[C@@H](CO)N(Cc1ccccc1OC)CC31CCN(C(=O)C2CC2)CC1	nt	nt	nt	-2	nt	nt	nt
O=C(C[C@@H]1CC[C@H]2[C@@H](COC[C@H](O)CN2C(=O)Nc2cccc(F)c2)O1)NCc1ccccc1Cl	nt	nt	nt	3	nt	nt	nt
Cc1cccc(C)c1OCC(=O)N=Nc1c(O)[nH]c2ccc(Br)cc12	2	-4	1	nt	2	-5	nt
Cc1ccc(CNc2ccc(N3CCOCC3)cc2)cc1	0	23	12	1	7	-6	nt
